Bioassay records (PubChem BioAssay)
S1P4 antagonist – human S1P4 receptor antagonism | O95977 | S1P4-expressing cells, antagonist mode, reporter read-out | inhibition, % at 4.98 µM | 220,000 compounds, 0.26% hits; in the data active means inhibition above about 29%;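 further: 0% = wells stimulated with agonist and 100% = vehicle wells without agonist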
Target sequence (O95977 whole entry, looked up): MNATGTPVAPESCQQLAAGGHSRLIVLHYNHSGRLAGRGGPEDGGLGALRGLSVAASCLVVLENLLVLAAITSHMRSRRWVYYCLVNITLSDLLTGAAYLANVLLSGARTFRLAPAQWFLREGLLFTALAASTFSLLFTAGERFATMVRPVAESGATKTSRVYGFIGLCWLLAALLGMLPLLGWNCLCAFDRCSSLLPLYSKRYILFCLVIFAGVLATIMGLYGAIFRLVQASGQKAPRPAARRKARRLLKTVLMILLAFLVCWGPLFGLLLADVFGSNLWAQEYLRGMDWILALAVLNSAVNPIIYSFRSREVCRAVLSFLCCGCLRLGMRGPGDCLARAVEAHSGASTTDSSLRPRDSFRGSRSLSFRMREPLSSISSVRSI
S1P4 agonist – human S1P4 receptor agonism | S1P4-expressing cell line, agonist reporter assay | activation, % at 4.98 µM | O95977 | 220,000 compounds, 0.35% hits; in the data active means activation above about 11%;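 further: 0% = DMSO vehicle and 100% = reference agonist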
NPY Y2 blocker – NPY-Y2 (human) receptor antagonism; 140,000 compounds, 0.99% hits; P49146; inhibition, % at 2.7 µM; NPY-Y2 expressing cells, antagonist mode;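 further: 0% = vehicle with agonist challenge and 100% = reference antagonist with challenge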
NPY-Y2 PAM-ag – potentiators or agonists of human neuropeptide Y receptor Y2; P49146; cells expressing NPY-Y2, potentiator/agonist read-out; activation, % at 3.6 µM; 220,000 compounds, 0.45% hits; AID 1359; in the data active means activation above about 27%;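 further: cells stimulated with NPY near EC25 plus isoproterenol at EC100; 0% = vehicle plus submaximal agonist and 100% = vehicle plus saturating agonist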
NPY Y1 blocker – blocks the human neuropeptide Y Y1 receptor; P25929; HEK293-CNG Y1 cells, membrane potential fluorescence; NPY at EC95, then isoproterenol; inhibition, % at 3.6 µM; 200,000 compounds, 1% hits; AID 1040;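 active means inhibition above the campaign mean inhibition of all tested compounds plus 3 SD, cut at about 20% in these data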;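 further: 0% = DMSO wells given NPY plus isoproterenol and 100% = isoproterenol alone without NPY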
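Benchmarks – high control isoproterenol alone, low control NPY with isoproterenol · Material – HEK293 Y1/CNG channel cell line · Times – dye 3 h, compound 60 min room temperature, stimulation 45 min · Probe or stimulus – NPY (25 nM), isoproterenol (1 µM), Ro 20-1724 (25 µM) · Evaluation – % inhibition of NPY effect · Signal – fluorescence, membrane potential probe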
NPY-Y1 PAM-ag – potentiates or activates human NPY-Y1 receptor. activation, % at 3.6 µM. AID 1304. NPY-Y1 expressing cells, potentiator/agonist activation. 220,000 compounds, 0.37% hits; in the data active means activation above about 33%, passing the limit was not always enough;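 further: cells stimulated with NPY at EC10 then isoproterenol at EC100; 0% = low agonist plus stimulus and 100% = saturating agonist plus stimulus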
NPY-Y1 ant conf – confirmation of human neuropeptide Y receptor Y1 antagonists; AID 1254; HEK293-CNG NPY-Y1, membrane potential fluorescence, cAMP; NPY challenge against isoproterenol-raised cAMP; 1,200 compounds, 21% hits; inhibition, % at 3.6 µM; shares compounds with NPY Y1 blocker; in the data active means inhibition above about 20%;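 further: 0% = vehicle with agonist plus stimulus and 100% = stimulus alone without agonist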
NPY2 antag ctr – counter-screen for NPY-Y1 antagonists: human NPY-Y2 antagonism; shares compounds with NPY Y1 blocker; HEK293 NPY-Y2 CNG membrane potential fluorescence; cells given NPY, then isoproterenol; inhibition, % at 3.6 µM; 1,200 compounds, 28% hits;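 further: 0% = DMSO with agonist challenge and 100% = reference antagonist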
* = called active by the depositor. Sampled rows, rich in hits. Any-hit rate of the full collection: about 2.4%. Unless noted, no stated cut-off is given here; in the data, active means inhibition above about 17%; inactive means the rest.

Screening Cc1nnsc1-c1onc(C)c1C(=O)O/N=C/c1ccc(Cl)cc1 returned S1P4 antagonist 10, S1P4 agonist 0, NPY-Y2 PAM-ag -19 and NPY-Y1 PAM-ag -17.
COc1ccccc1NC(=O)c1ccc(NC(=O)CN2C(=O)CN(C)C2=O)cc1 was read as S1P4 antagonist 0, S1P4 agonist 0, NPY-Y2 PAM-ag 3, NPY Y1 blocker 7 and NPY-Y1 PAM-ag 1.
O=C(O)CCSc1nc2ccccc2s1 was read as S1P4 antagonist -9, S1P4 agonist 2, NPY Y2 blocker 10, NPY-Y2 PAM-ag -30, NPY Y1 blocker 27*, NPY-Y1 PAM-ag -36, NPY-Y1 ant conf 8 and NPY2 antag ctr 6.
Screening CSc1cc(-c2ccccc2)n(Cc2ccc(Cl)cc2Cl)c(=O)c1C#N returned S1P4 antagonist 9, S1P4 agonist 1, NPY Y2 blocker 2, NPY-Y2 PAM-ag -11, NPY Y1 blocker 24*, NPY-Y1 PAM-ag -13, NPY-Y1 ant conf 0 and NPY2 antag ctr 2.
Cc1ccc(-n2cc(CNCC3CC(=O)N(C4CC4)C3)c(-c3cccc(C)c3)n2)cc1 (centres undefined) was read as S1P4 antagonist -3, S1P4 agonist 0, NPY-Y2 PAM-ag -29, NPY Y1 blocker 22*, NPY-Y1 PAM-ag -40, NPY-Y1 ant conf 10 and NPY2 antag ctr 17.
Screening COc1ccc(Cl)cc1NC(=O)CNc1ccccc1CN(C)C1CCCCC1 returned S1P4 antagonist 0, S1P4 agonist 2, NPY-Y2 PAM-ag -8, NPY Y1 blocker 29*, NPY-Y1 PAM-ag -17, NPY-Y1 ant conf 26* and NPY2 antag ctr 20*.
CCOc1ccccc1OCC(=O)Nc1nc2ccccc2[nH]1 was read as S1P4 antagonist -6, S1P4 agonist -3, NPY-Y2 PAM-ag -11, NPY Y1 blocker -1 and NPY-Y1 PAM-ag -4.
`COc1ccc(OC)c(C2=Nn3c(nnc3-c3cc(C)[nH]n3)SC2)c1` gave S1P4 antagonist 1, S1P4 agonist -1, NPY-Y2 PAM-ag -3 and NPY-Y1 PAM-ag 2.
`O=C(CSc1cccc[n+]1[O-])c1cc(Cl)ccc1Cl` gave S1P4 antagonist -1, S1P4 agonist 1, NPY-Y2 PAM-ag -3, NPY Y1 blocker 3 and NPY-Y1 PAM-ag 12.
For CCN1C(=O)/C(=C/c2ccc(N3CCCC3)cc2)NC1=S the results were S1P4 antagonist -10, S1P4 agonist 0, NPY Y2 blocker 0, NPY-Y2 PAM-ag -13, NPY Y1 blocker 10 and NPY-Y1 PAM-ag -8.
Screening COc1ccccc1NC(=O)c1oc2ccc(C)cc2c1C returned S1P4 antagonist -5, S1P4 agonist -1, NPY Y2 blocker 12, NPY-Y2 PAM-ag -17, NPY Y1 blocker 22*, NPY-Y1 PAM-ag -41, NPY-Y1 ant conf 7 and NPY2 antag ctr 16.
O=C(/C=C/c1ccc(Br)cc1)c1ccc(NC(=O)c2ccco2)cc1 was read as S1P4 antagonist -17, S1P4 agonist 2, NPY Y2 blocker 1, NPY-Y2 PAM-ag -2, NPY Y1 blocker -3 and NPY-Y1 PAM-ag -25.
`COc1ccc(NC(C)=O)cc1S(=O)(=O)Nc1ccc2c(c1)OCCO2` gave S1P4 antagonist -3, S1P4 agonist 1, NPY-Y2 PAM-ag -9, NPY Y1 blocker 2 and NPY-Y1 PAM-ag 6.
Screening c1ccc(-n2cc(CN3CCCC(CN4CCCC4)C3)c(-c3ccc4c(c3)OCO4)n2)cc1 (centres undefined) returned S1P4 antagonist -8, S1P4 agonist 0, NPY-Y2 PAM-ag -25, NPY Y1 blocker 32*, NPY-Y1 PAM-ag -36, NPY-Y1 ant conf 14 and NPY2 antag ctr 27*.
Screening Cc1ccc(NC(=O)CN(C)C(=O)COc2c(Cl)cc(Cl)c3ccc(C)nc23)cc1 returned S1P4 antagonist -23, S1P4 agonist 2, NPY Y2 blocker 2, NPY-Y2 PAM-ag 3, NPY Y1 blocker 4 and NPY-Y1 PAM-ag -6.
`CN(c1ccc(OCc2nnc(-c3ccccc3)o2)cc1)S(=O)(=O)c1ccccc1` gave S1P4 antagonist -11, S1P4 agonist -1, NPY Y2 blocker 15, NPY-Y2 PAM-ag -16, NPY Y1 blocker 28*, NPY-Y1 PAM-ag -55, NPY-Y1 ant conf 12 and NPY2 antag ctr 14.
Cc1ccccc1-c1nc(CN2CCC(C(=O)NCCCN3CC(C)CC(C)C3)CC2)c(C)o1 (centres undefined) was read as S1P4 antagonist -3, S1P4 agonist -2, NPY Y2 blocker 15, NPY-Y2 PAM-ag -21, NPY Y1 blocker 23*, NPY-Y1 PAM-ag -78, NPY-Y1 ant conf 15 and NPY2 antag ctr 24*.
COc1ccc(CCNC(=O)CSc2nnc(NC(C)=O)s2)cc1OC was read as S1P4 antagonist 3, S1P4 agonist 1, NPY Y2 blocker 3, NPY-Y2 PAM-ag 2, NPY Y1 blocker -1 and NPY-Y1 PAM-ag 7.
`CC(C)(C)OC(=O)N1CCC[C@H]1c1nnc(SCc2cccc(Cl)c2)o1` gave S1P4 antagonist -19, S1P4 agonist 0, NPY-Y2 PAM-ag 7 and NPY-Y1 PAM-ag -3.
CCCCNC(=O)c1onc(CSc2ccc(C)c(C)c2)c1C(=O)O was read as S1P4 antagonist -1, S1P4 agonist 0, NPY Y2 blocker 13, NPY-Y2 PAM-ag -38, NPY Y1 blocker 15 and NPY-Y1 PAM-ag -49.
For Clc1ccc(-n2nnnc2-c2cnc(-c3ccncc3)nc2-c2cccs2)cc1 the results were S1P4 antagonist -8, S1P4 agonist 1, NPY Y2 blocker 15, NPY-Y2 PAM-ag -30, NPY Y1 blocker 34*, NPY-Y1 PAM-ag -58, NPY-Y1 ant conf 14 and NPY2 antag ctr 18*.
COc1ccc(CCn2c(SCCN3CCCCC3)nc3ccccc3c2=O)cc1OC was read as S1P4 antagonist 1, S1P4 agonist 0, NPY-Y2 PAM-ag -27, NPY Y1 blocker 38*, NPY-Y1 PAM-ag -27, NPY-Y1 ant conf 16 and NPY2 antag ctr 18*.
Cc1cc(NC(=O)CSc2nc3ccccc3c(=O)n2C2CCCC2)no1 was read as S1P4 antagonist -7, S1P4 agonist -1, NPY Y2 blocker 12, NPY-Y2 PAM-ag -8, NPY Y1 blocker 33*, NPY-Y1 PAM-ag -24, NPY-Y1 ant conf 2 and NPY2 antag ctr 13.
`S=c1nc(SCc2ccccc2)[nH]c2ccccc12` gave S1P4 antagonist 5, S1P4 agonist -4, NPY-Y2 PAM-ag -10, NPY Y1 blocker 11 and NPY-Y1 PAM-ag -17.
